DNMT1 block – human DNMT1 methyltransferase inhibitors, primary screen, biochemical, molecular beacon, fluorescence, HinP1I cleavage, uHTS. inhibition (reported as % activation of signal), % at 10 µM. 360,000 tested, 0.83% active. AID 588458, 2011; in the data active means inhibition above about 50%
Target sequence (P26358 504-1616 limits assumed): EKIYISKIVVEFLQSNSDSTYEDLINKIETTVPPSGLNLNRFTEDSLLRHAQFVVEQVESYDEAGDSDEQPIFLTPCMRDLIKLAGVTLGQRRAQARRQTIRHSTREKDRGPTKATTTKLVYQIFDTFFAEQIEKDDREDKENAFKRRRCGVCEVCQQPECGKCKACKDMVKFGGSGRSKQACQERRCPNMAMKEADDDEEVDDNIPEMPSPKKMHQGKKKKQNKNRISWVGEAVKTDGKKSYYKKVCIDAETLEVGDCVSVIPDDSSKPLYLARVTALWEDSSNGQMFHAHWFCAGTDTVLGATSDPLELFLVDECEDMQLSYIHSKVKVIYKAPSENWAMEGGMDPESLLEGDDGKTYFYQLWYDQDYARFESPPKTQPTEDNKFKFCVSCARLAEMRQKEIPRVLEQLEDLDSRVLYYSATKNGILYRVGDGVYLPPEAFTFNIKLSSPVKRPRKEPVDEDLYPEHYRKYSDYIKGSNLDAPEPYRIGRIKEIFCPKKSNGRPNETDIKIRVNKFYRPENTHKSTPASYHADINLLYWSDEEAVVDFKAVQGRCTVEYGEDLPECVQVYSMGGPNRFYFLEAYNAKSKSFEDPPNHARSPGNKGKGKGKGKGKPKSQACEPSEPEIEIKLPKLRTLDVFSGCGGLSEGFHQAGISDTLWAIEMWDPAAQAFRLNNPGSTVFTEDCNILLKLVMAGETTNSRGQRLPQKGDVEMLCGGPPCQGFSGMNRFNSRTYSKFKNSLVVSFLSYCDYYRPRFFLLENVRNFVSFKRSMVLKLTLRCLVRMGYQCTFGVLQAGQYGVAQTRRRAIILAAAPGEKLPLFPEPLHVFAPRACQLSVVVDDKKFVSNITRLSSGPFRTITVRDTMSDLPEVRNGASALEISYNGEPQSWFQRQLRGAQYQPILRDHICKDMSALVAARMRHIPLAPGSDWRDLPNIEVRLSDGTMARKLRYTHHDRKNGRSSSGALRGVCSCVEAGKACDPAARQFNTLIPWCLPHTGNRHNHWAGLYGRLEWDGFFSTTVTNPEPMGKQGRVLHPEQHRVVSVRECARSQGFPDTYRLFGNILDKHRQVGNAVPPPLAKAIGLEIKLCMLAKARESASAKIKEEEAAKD
LMPTP inh – LMPTP phosphatase inhibitors, primary screen, biochemical, fluorescence intensity, uHTS; Low molecular weight phosphotyrosine protein phosphatase (Homo sapiens), P24666; recombinant LMPTP-A, OMFP fluorogenic substrate; inhibition, % at 20 µM; 360,000 tested, 0.22% active; AID 651560, 2012;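 active means compounds that cut the enzyme signal by at least half of the control window in the single-dose screen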;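 further: plate controls were DMSO wells with enzyme plus substrate for no effect and substrate without enzyme for full effect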
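Assay system: LMPTP-A enzyme. Input: 0.625 nM LMPTP-A final. Probe or stimulus: 400 µM OMFP. Compound dosing: single 20 µM dose. Schedule: 50 min dark incubation at room temperature. Detection: fluorescence intensity of OMFP turnover product. Read-out: percent inhibition versus substrate-only and uninhibited controls. Benchmarks: no-enzyme low control, uninhibited high control.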
SUMO1 PPI mod – modulators of SUMO1 protein-protein interactions, primary screen, biochemical, uHTS | Small ubiquitin-related modifier 1 (Homo sapiens), P63165 | inhibition, % at 20 µM | 360,000 tested, 0.33% active | SUMO1 binding to a labelled peptide, TR-FRET, 1 h; in the data active means inhibition above about 37%
STEP inh – STEP phosphatase inhibitors, primary screen, biochemical, fluorescence intensity, uHTS; 360,000 tested, 0.25% active; inhibition, % at 20 µM; Tyrosine-protein phosphatase non-receptor type 5 (Homo sapiens), P54829; recombinant STEP, OMFP fluorogenic substrate; AID 588621, 2011;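 active means inhibition at 20 µM, scaled per plate between control wells, above about 37%, limit read from the data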;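 further: 0% = DMSO with enzyme and substrate and 100% = substrate only without enzyme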
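Material: STEP (striatal-enriched tyrosine phosphatase) enzyme, cell-free | Medium: 50 mM Bis-Tris pH 6.0 with 2.5 mM DTT and 0.005% Tween 20 | Read-out: Percent inhibition scaled to no-enzyme and uninhibited-enzyme controls, plate-pattern corrected | Signal: Fluorescence read at 480 nm ex / 540 nm em | Times: 20 min reaction, room temperature, in the dark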
Scp-1 inhibitor – Scp-1 phosphatase inhibitors, primary screen, biochemical, colorimetric, uHTS. Carboxy-terminal domain RNA polymerase II polypeptide A small phosphatase 1 (Homo …. Recombinant Scp1, phosphopeptide, malachite green phosphate absorbance. inhibition, % at 20 µM. 340,000 tested, 0.88% active. AID 493091, 2011;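 active means inhibition above about 50% at 20 µM, limit read from the data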;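 further: plate controls were DMSO wells with enzyme for no effect and wells lacking enzyme for full effect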
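assay system = SCP-1 phosphatase catalytic domain, residues 76-261 | buffer or medium = 50 mM Tris acetate pH 5.5, 0.005% Tween-20, 10 mM MgCl2 | incubation = enzyme reaction 45 min at room temperature, colour 5 min, stabilisation 30 min | signal = Phosphate-binding colour reagent, absorbance read at 630 nm | measure = % inhibition at 20 µM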
DNMT1 confirm – DNMT1 methyltransferase inhibitor retest, confirmation, biochemical, molecular beacon, fluorescence, single concentration; shares compounds with DNMT1 block; DNMT1 molecular beacon HinP1I cleavage; inhibition, % at 10 µM; 2,300 tested, 8% active; AID 602385, 2012;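 active means average inhibition of at least 30% in the single-concentration confirmation test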
Beacon interf – shows spectral interference in the DNMT1 beacon assay. shares compounds with DNMT1 block. DNMT1 molecular beacon spectral interference counterscreen, fluorescence 485/520. activation (fluorescence interference), % at 10 µM. 2,300 tested, 1% active;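 active means activation of at least 30% at 10 µM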;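 further: DNMT1 catalytic domain with a HinP1I cleavage step and a FAM/dabcyl DNA beacon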
* hit, by the source's call; / = no result given. Sampled rows, rich in hits. Any-hit rate of the full collection: about 1.8%.

SMILES	DNMT1 block	LMPTP inh	SUMO1 PPI mod	STEP inh	Scp-1 inhibitor	DNMT1 confirm	Beacon interf
O=C1CC(N2CCN(c3ccccc3)CC2)C(=O)N1c1cccc(Cl)c1 (configuration not stated)	71*	-1	5	-3	-10	1	77*
O=C(O)c1ccc2c(c1)S(=O)(=O)c1ccccc1C2=O	3	-2	-29	-4	8	/	/
COc1cccc2c1OCC(C(=O)O)C2 (configuration not stated)	53*	-1	-2	-1	-1	3	3
CN1CCN(C(=O)CCN2C(=O)c3ccccc3C2=O)CC1	51*	0	-3	-1	-1	1	2
Cc1ccc(-c2cc(-c3ccco3)c(C#N)c(=O)[nH]2)cc1	58*	49*	0	4	22	0	-2
Cc1ccc(CNC(=O)c2nnn(CC(=O)Nc3cc(C)cc(C)c3)c2N)cc1	56*	14	3	-2	-1	-2	0
N#C/C(=C\c1ccc(-c2ccccc2Cl)o1)C(=O)Nc1nc2ccccc2s1	88*	4	13	1	-3	12	-7
Cc1cc(C)n(CC(=O)NNC(=O)c2ccc(S(C)(=O)=O)cc2)n1	10	-2	-6	0	-4	/	/
Cn1cnnc1SCC(=O)Nc1ccccc1	0	-2	2	0	-6	/	/
Cn1c(SCC(=O)c2cc(Cl)c(Cl)s2)nnc1-c1ccco1	52*	30	15	31	10	8	5
C=CCn1c(COc2ccc(Cl)cc2)nnc1SCC(=O)c1c(N)n(C)c(=O)n(C)c1=O	73*	17	-2	4	-7	4	2
O=C(C[C@H]1C/C=C\C[C@H](NC(=O)OCC2c3ccccc3-c3ccccc32)C(=O)OC[C@H](Cc2ccccc2)NC1=O)N[C@H](CO)Cc1ccccc1	51*	0	1	-4	-4	3	-3
COc1ccc(OC)c(S(=O)(=O)Nc2cc(OC)c(Cl)cc2OC)c1	69*	0	3	2	-5	4	6
CCSc1nnc(NC(=O)C2Cc3ccccc3CN2C(=O)c2ccco2)s1 (configuration not stated)	53*	3	20	1	-2	4	0
CN(C)CCN1CCN(C2CN(Cc3cn(Cc4ccccc4C(F)(F)F)nn3)S(=O)(=O)C2)CC1 (configuration not stated)	1	-7	-5	7	/	/	/
Cc1cc(=O)[nH]c(SCC(=O)NCc2ccco2)n1	56*	0	23	4	67*	1	3
Cc1cccc(NC(=O)CN2C(=O)N/C(=C\c3cccn3-c3cccc(C(=O)O)c3)C2=O)c1	34	0	-14	3	18	/	/
NC1=NC2(CCCCC2)n2c(nc3ccccc32)N1	8	22	0	0	-7	/	/
CN(CC(=O)Nc1cccc(F)c1)C(=O)c1ccc(N2C(=O)c3ccccc3C2=O)cc1	21	1	-11	-3	-2	/	/
Cc1cccc(/C=C/C(=O)c2cc(Br)ccc(=O)c2O)c1	93*	32	13	10	-3	10	4
O=C(Nc1nnc(SCc2ccc(F)cc2)s1)C1CC(=O)N(c2ccc3c(c2)OCCO3)C1 (configuration not stated)	0	1	6	-4	-1	/	/
Cc1cc(NC(=O)CSc2nc3sc4c(c3c(=O)n2C)CCCC4)no1	56*	0	2	0	3	3	-10
Clc1ccc(C2=Nn3c(nnc3-c3cccnc3)SC2)s1	9	-2	-9	4	3	/	/
CCN(C(=O)C(C)N1C(=O)/C(=C/c2ccco2)SC1=S)C1CCS(=O)(=O)C1 (configuration not stated)	63*	4	-3	15	36	0	1
COc1ccc(OC)c(/C=c2\sc3nc(-c4cccs4)nn3c2=O)c1	-3	1	11	-8	-7	/	/
SMILES	DNMT1 block	LMPTP inh	SUMO1 PPI mod	STEP inh	Scp-1 inhibitor	DNMT1 confirm	Beacon interf
O=C(CSc1nnc(-c2ccco2)o1)c1ccc[nH]1	55*	53*	18	1	40	6	3
COc1ccc(NC(=O)COc2ccc3c(C)cc(=O)oc3c2)cc1S(=O)(=O)N1CCCCC1	63*	2	6	3	8	-1	-9
COc1ccc(-n2c(SCC(=O)Nc3ccc(NC(C)=O)cc3)nc3ccccc3c2=O)cc1	-8	-1	11	2	-4	/	/
O=S(=O)(/N=S1\CC=CCN1S(=O)(=O)c1ccccc1)c1ccccc1 (configuration not stated)	1	1	3	7	-4	/	/
CSc1ncnc2c1ncn2CCCNCc1cccc2ccccc12	0	0	-4	0	/	/	/
COc1cccc(N2CC34C=CC(O3)C(C(=O)O)C4C2=O)c1 (configuration not stated)	53*	-1	5	-4	32	6	6
COCC(=O)OCC(=O)N1N=C(c2ccc(Cl)cc2)CC1c1ccco1 (configuration not stated)	4	-1	-8	-3	-4	/	/
CCN(CC)CCN(C(=O)CCS(=O)(=O)c1ccccc1)c1nc2cc3c(cc2s1)OCO3	39	0	7	1	-4	/	/
CC[n+]1c(/C=C(/C)SC)sc2ccccc21	2	0	-4	-2	-11	/	/
Cc1sc2nc(SCC(=O)NCc3ccco3)n(C)c(=O)c2c1C	2	1	-1	4	3	/	/
Cc1sc2ncnc(NC(C)C(=O)O)c2c1C (configuration not stated)	55*	0	1	-2	1	1	-3
COC(=O)CN1C(=O)S/C(=C/c2ccc(N3CCCCC3)o2)C1=O	67*	2	-130	-58	0	70*	52*
O=C1CCn2c1c(O)c1ccccc1c2=O	4	3	5	5	12	/	/
O=C(Nc1cccc(C(F)(F)F)c1)c1cccc(NS(=O)(=O)c2ccc(O)c(C(=O)O)c2)c1	-10	-1	5	8	4	/	/
CCC/C(=N\NC(=O)CNC(=O)/C=C/c1ccco1)c1ccccc1	8	-2	-6	4	6	/	/
CC[C@]12c3[nH]c4cc(CCC(=O)N(C)C)ccc4c3CCN1C(=O)[C@@H](CC(=O)NCc1cccc(C(F)(F)F)c1)C[C@@H]2C(=O)N1CCN(C(=O)c2ccco2)CC1	53*	-2	4	3	4	3	3
CCCCCOC(=O)Cn1c(=O)oc2ccc(C)cc21	73*	-1	-2	-2	-6	1	8

Screens as filed in PubChem.
